Source: PubChem BioAssay
TAAR1 antag = human TAAR1 antagonists, primary screen, Fluo-8 calcium fluorescence, CHO RD-HGA16 cells; Trace amine-associated receptor 1 (Homo sapiens), Q96RJ0; antagonist; inhibition, % at 3 µM; hit rate 1.5% among 360,000; AID 624466, 2012;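 active = inhibition above a per-plate cutoff, the mean inhibition of test compounds on that plate plus 3 SD, cut at about 49% in these data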;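 note: 0% = DMSO plus EC80 beta-PEA response and 100% = DMSO alone without agonist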
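Material: RD-HGA16 CHO cells with stable hTAAR1 and Gα16; Dosing: single nominal final test compound concentration of 3 µM; Schedule: seeding 17-24 h prior, 75-min 37 °C, 30-min RT dye loading; Detection: kinetic Fluo-8 calcium fluorescence measurement; Measure: % inhibition from peak post-agonist over basal fluorescence ratio; Benchmarks: vehicle and agonist controls.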
TAAR1 ag = human TAAR1 agonists, primary screen, Fluo-8 calcium fluorescence, CHO RD-HGA16 cells; vehicle wells 0%, saturating PEA agonist 100%; activation, % at 3 µM; hit rate 0.99% among 360,000; AID 624467, 2012;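 active = activation above the mean activation of all test compounds in the run plus 3 SD, cut at about 38% in these data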
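Repeats: no replicates (n 1) | Material: CHO-derived RD-HGA16 cells with stable Gα16 and human TAAR1 | Technique: Kinetic Fluo-8 calcium fluorescence | Schedule: 17-24 h seeding, 75 min 37 °C dye, 30 min RT | Evaluation: % activation from peak over basal fluorescence ratio, DMSO-to-PEA scaled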
OX1R antag-1 = OX1R (HCRTR1) antagonists, primary screen, fluorescence, CHO/OX1R cells, Fluo-8 calcium, orexin A. hit rate 0.43% among 330,000. Orexin/Hypocretin receptor type 1 (Homo sapiens), O43613. inhibition, % at 5 µM. Fluo-8 calcium fluorescence;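 active = inhibition above its plate's threshold, mean inhibition of all tested compounds on the plate plus 3 SD, cut at about 37% in these data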;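 note: 0% = orexin A challenge wells and 100% = SB-334867-A antagonist wells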
Target sequence (O43613 whole entry, looked up): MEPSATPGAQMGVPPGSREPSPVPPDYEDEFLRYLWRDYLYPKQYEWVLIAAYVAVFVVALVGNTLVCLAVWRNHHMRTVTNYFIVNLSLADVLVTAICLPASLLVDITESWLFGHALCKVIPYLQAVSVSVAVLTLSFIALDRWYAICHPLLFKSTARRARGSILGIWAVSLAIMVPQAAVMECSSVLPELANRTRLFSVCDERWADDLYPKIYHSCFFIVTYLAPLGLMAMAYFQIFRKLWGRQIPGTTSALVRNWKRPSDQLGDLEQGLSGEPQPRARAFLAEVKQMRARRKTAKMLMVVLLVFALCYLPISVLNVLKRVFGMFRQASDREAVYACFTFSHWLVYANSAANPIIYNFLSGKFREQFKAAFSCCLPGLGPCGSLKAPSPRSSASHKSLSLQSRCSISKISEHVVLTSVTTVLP
CHO parental Ca = ATP-evoked calcium signal inhibitors, parental CHO, primary screen, counter-screen for OX1R antagonist project, cell-based, fluorescence, Fluo-8 calcium dye. parental CHO-K1, ATP-induced calcium, Fluo-8 fluorescence. AID 463079, 2010. hit rate 0.63% among 330,000. inhibition, % at 5.6 µM;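 active = inhibition above that plate's mean sample inhibition plus 3 SD, cut at about 26% in these data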;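 note: 0% = ATP-challenged DMSO wells and 100% = DMSO wells without ATP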
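Assay system – parental CHO cells · Reagent – ATP stimulus · Detection – intracellular calcium via Fluo-8 no-wash fluorescent dye · Evaluation – percent inhibition of ATP-evoked calcium rise, normalized to controls · Controls – ATP wells versus no-ATP DMSO wells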
OX1R antag-2 = antagonists of human orexin 1 receptor (OX1R); Orexin/Hypocretin receptor type 1 (Homo sapiens), O43613; OX1R-expressing cells, FRET antagonist read-out; inhibition, % at 6.6 µM; hit rate 1.8% among 330,000; in the data active = inhibition mostly above about 38%, no sharp cut-off; inactive = mostly below about 40%;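 note: 0% = agonist challenge alone and 100% = reference antagonist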
GPR7 antagonist = GPR7 receptor antagonists, primary screen, cell-based, fluorescence, single concentration. Neuropeptides B/W receptor type 1 (Homo sapiens), P48145. GPR7-expressing cells, fluorescence antagonist assay. inhibition, % at 4.4 µM. hit rate 1.1% among 290,000. AID 1861, 2009; in the data active = inhibition above about 16%, passing the limit was not always enough;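 note: cells stimulated with the agonist NPW; 0% = agonist with vehicle and 100% = vehicle without agonist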
Starred values were filed as active, the others as inactive; x = no result given. Rows were chosen to be rich in hits. Some 4.5% of all compounds tested hit in one or more screens of this group.

SMILES	TAAR1 antag	TAAR1 ag	OX1R antag-1	CHO parental Ca	OX1R antag-2	GPR7 antagonist
CCOc1ccc(S(=O)(=O)NCc2ccncc2)cc1	1.1	6.1	-1.4	3.5	24.9	20.8*
C/C(=N\NC(=O)c1ccccc1F)c1cccc(NC(=O)c2ccccc2)c1	1.9	1.4	-22.2	-12.1	10.0	-7.9
O=c1c2ccc(F)cc2sn1-c1ccccc1	7.8	49.3*	x	x	x	x
Cc1cc(O)c(NC(=O)c2cccc([N+](=O)[O-])c2)cc1C	0.1	0.2	0.8	23.8	10.7	-6.0
Cc1cc(C)c(OCC(=O)Nc2cccc(NC(=O)c3ccco3)c2)c(Br)c1	52.2*	6.7	28.1	31.9*	63.8*	-10.5
COc1cc(SC#N)ccc1N=Cc1c(C)[nH]n(-c2ccc(Cl)cc2)c1=O	12.7	1.4	29.9	17.8	17.1	-6.5
COc1ccccc1NC(=O)c1ccccc1C(=O)Nc1ccccc1OC	21.8	2.5	-20.6	-13.9	22.4	-11.3
O=C(c1cc(-c2ccccn2)nc2ccccc12)N1CCN(c2ncccn2)CC1	16.8	4.5	-8.6	-6.4	18.4	1.5
CCCCn1c(SCC(=O)Nc2cc(NC(=O)c3ccco3)ccc2C)nc2ccccc2c1=O	-5.1	17.3	-11.8	-11.1	41.1*	1.1
O=C(NCc1ccccc1)C1CCCN(S(=O)(=O)c2cccc3nsnc23)C1 (centres undefined)	0.1	1.1	-30.3	-29.6	24.3	-9.3
CCN(CC)C(c1ccc(C)cc1)c1nnnn1C1CCCCC1 (centres undefined)	10.9	-1.1	-37.0	26.3*	24.8	-1.9
CCN(CC(=O)Nc1c(F)cccc1F)C(=O)CCc1nc2sc3c(c2c(=O)[nH]1)CCCC3	-17.7	1.6	-5.3	-2.8	67.2*	x
O=C(NN1CCOCC1)c1cnn2c(C(F)F)cc(-c3ccccc3)nc12	0.5	-1.4	-14.7	-18.1	39.6*	-3.8
Cc1cccc(C)c1-n1nnnc1C1c2ccccc2C(=O)N1CCc1ccc(O)cc1 (centres undefined)	2.0	7.6	x	x	x	x
Oc1ccc(N=Nc2ccc3ccccc3c2)cc1	12.8	0.0	4.9	43.1*	-1.1	-2.8
CCOCCCn1c(=NC(C)=O)c(C#N)cc2c(=O)n3ccccc3nc21	-18.4	-0.4	1.4	0.8	40.2*	-2.3
CC1Cc2ccccc2N1C(=O)CN1CCN(Cc2ccccc2)CC1 (centres undefined)	-27.0	1.6	-7.2	-7.9	-7.7	3.3
COc1ccccc1-c1ccc([C@@H]2C[C@H]3[C@H](CON3C)CN2CC2CCCCC2)cc1	-36.1	3.2	x	x	x	x
O=C(NC1CCCCC1)c1cccc2c1C(=O)c1ccc(N3CCCC3)cc1S2(=O)=O	59.1*	30.3	20.0	-6.1	33.9	x
COCCN(CC(=O)Nc1cccc(C)c1C)C(=O)c1cc(-c2cccs2)nn1-c1ccccc1	50.6*	18.1	-13.8	-12.1	25.4	x
Nc1ccc(-c2cc(-c3cccc(N)c3)nc(-c3ccccc3)n2)cc1	-19.9	0.9	8.9	22.8	0.9	28.7*
C#CCNC(=O)C[C@H]1C[C@@]2(C(=O)OC)C(=C[C@H](C(C)(C)C)O[C@@H]2C)N(Cc2ccc3c(c2)OCO3)C1=O	-20.3	7.0	x	x	x	x
COc1ccc(-c2csc(Nc3ccc(S(=O)(=O)Nc4cc(C)on4)cc3)n2)cc1	17.6	-2.2	10.2	4.8	40.4*	-8.0
CC(C)(C)n1cnc2cc(NS(=O)(=O)c3ccc(Br)cc3)ccc21	24.5	18.2	59.5*	58.0*	59.4	0.3
O=C(Cc1cn(Cc2ccccc2)c2ccccc12)Nc1ccc(Oc2cccnc2)cc1	3.1	0.6	x	x	x	x
SMILES	TAAR1 antag	TAAR1 ag	OX1R antag-1	CHO parental Ca	OX1R antag-2	GPR7 antagonist
C[C@H]1CN([C@@H](C)CO)C(=O)CCCn2nncc2CO[C@@H]1CN(C)Cc1cccc(C(=O)O)c1	-1.8	2.5	x	x	x	x
O=C(NC(=S)NNC(=O)c1ccccc1O)c1cccs1	-3.2	27.3	6.5	3.8	4.3	-3.9
COC(=O)C1=C(C)N(C)C(=NCc2cccc(C(F)(F)F)c2)NC1c1cccc(F)c1 (centres undefined)	27.3	21.5	x	x	x	x
Cn1nnnc1SCC(=O)N1CCN(c2ccc(Cl)cc2)CC1	-5.5	10.9	-13.2	-11.8	3.1	15.8*
COc1ccc(-c2cc(C(=O)N3CCN(c4ncccn4)CC3)c3ccccc3n2)cc1OC	57.3*	13.2	-18.3	-12.7	5.6	x
COC(=O)N/N=C/c1ccc([N+](=O)[O-])o1	-6.9	5.9	-13.2	-7.1	55.8*	-19.5
COc1ccc(NC(=S)N(CCCN2CCCC2)Cc2cccn2Cc2ccc(Cl)cc2)cc1Cl	36.1	39.7*	-3.7	5.4	10.6	19.5*
CCC(NC(=O)c1cc(COc2ccc(C)nc2)on1)c1ccc(C)cc1 (centres undefined)	8.1	49.2*	-14.8	1.0	13.7	13.9
COC(=O)N/N=C/c1c(C)c(C(=O)c2ccc(F)cc2)n2ccccc12	48.0	12.3	-29.4	-22.2	21.2	5.4
O=C(NCc1ccccc1)[C@H]1CCCN1C(=O)[C@H]1CCCN1C(=O)c1ccccc1C(F)(F)F	-15.4	1.0	x	x	x	x
CSc1ccc(C(=O)NCC2CCN(C(=O)C(=O)c3cc4ccccc4o3)CC2)cc1	-22.5	2.3	x	x	x	x
CC(=O)N1c2cc3ccccc3cc2N(C(C)=O)c2cc3ccccc3cc21	-8.1	15.0	x	x	x	x
CO[C@@H]1CN(C)C(=O)c2cc(NC(=O)NC3CCCCC3)ccc2OC[C@@H](C)N(CC2CCOCC2)C[C@@H]1C	-19.7	4.3	x	x	x	x
O=c1c2ccccc2sc2ccccc12	-30.9	-0.3	x	x	x	x
Cc1cc(-c2ccc(C)c(S(=O)(=O)NCc3ccc(Br)cc3)c2)on1	24.0	-1.7	6.1	-1.5	22.6	-8.6
CCc1cc(C(=O)NC2CCCc3c2cnn3-c2cccc(C)c2C)n(C)n1 (centres undefined)	13.9	2.8	38.0	62.4*	60.1*	-1.7
